Measured values published in ChEMBL document CHEMBL5029154, “Design, Synthesis, and Biological Evaluation of Organic Nitrite (NO2-) Donors as Potential Anticerebral Ischemia Agents” (J Med Chem, 2021).
Activity calls are given as the source filed them. No cut-off for these calls is given here.

Legend:
Rattus norvegicus [1] = assay: Neuroprotective activity against middle cerebral artery occlusion-induced ischemia-reperfusion injury Sprague-Dawley rat model assessed as decrease in cerebral edema degree at 95 to 9500 microg/kg, iv pretreated for 2 hrs followed by reperfusion measured after 24 hrs; assay type: functional, organism-based; conditions: dose 95-9500 µg/kg
Method in brief: (§1)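 Male SD rats (N = 8/group) were dosed iv at 95, 950 or 9500 μg/kg 2 h before 2 h MCAO (nylon suture, chloral hydrate anesthesia), then reperfused. Where used, PTIO 1 mg/kg iv was given 30 min before compound. At 24 h, blinded assessment covered Longa deficit score, TTC-stained 2 mm sections (infarct area/whole area), and edema by wet/dry weight.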

[2] = GSH reactivity assessed as reaction rate measured at 8 equiv of GSH upto 24 hrs by HPLC analysis; assay type: ADME
Rattus norvegicus [3] = assay: Neuroprotective activity against middle cerebral artery occlusion-induced ischemia-reperfusion injury Sprague-Dawley rat model assessed as decrease in cerebral edema degree at 95 to 9500 microg/kg, iv treated immediately reperfusion measured after 24 hrs; assay type: functional, organism-based; conditions: dose 95-9500 µg/kg
Method in brief: (§2)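 Male SD rats (12 weeks, 200–220 g; N = 8/group) underwent MCAO under […] (350 mg/kg) using a nylon intraluminal suture for 2 h, then reperfusion. Compound (95, 950 or 9500 μg/kg) was given iv immediately after reperfusion; where used, PTIO 1 mg/kg iv was given 30 min before. At 24 h, blinded scoring covered Longa neurological deficit, TTC infarct area/whole area, and edema from wet/dry brain weight (105 °C, 24 h).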

Cortical neurone [4] = assay: Neuroprotective activity against in OGD/R-induced rat cortical neuron cytotoxicity assessed as decrease in cell viability pretreated at 1.8 uM for 24 hrs followed by subjected to OGD for 2 hrs measured after 24 hrs under normoxic condition i n presence of ML385 by MTT assay; assay type: functional, tissue-based
Method in brief: (§3)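 Cortical neurons were isolated from SD rat cortex by enzymatic digestion, plated on poly-lysine in 10% FBS DMEM, and pretreated 24 h at 1.8 μM in basal medium with 2% B27. OGD was run in glucose/FBS-free DMEM under 1% O₂, followed by 24 h reoxygenation in 10% FBS DMEM. Viability was read by MTT; apoptosis was also assessed. Three independent experiments.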

[5] = Stability of the compound under dark condition at 200 uM measured after 24 hrs by HPLC analysis; assay type: physicochemical
Rattus norvegicus [6] = assay: Neuroprotective activity against middle cerebral artery occlusion-induced ischemia-reperfusion injury Sprague-Dawley rat model assessed as increase in HO-1 expression in cerebral ischemic penumbra at 950 microg/kg, iv treated immediately reperfusion measured after 24 hrs; assay type: functional, organism-based; conditions: dose 950.0 µg/kg
Method in brief: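 MCAO rat brain paraffin sections (3 μm) were blocked with 10% goat serum and stained by IHC for NQO-1 and HO-1 (1:200) and phospho-Nrf2 (1:100), with DAB detection and rabbit IgG as negative control. Average optical density of positive cells was scored blinded over five fields per sample.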

Rattus norvegicus [7] = assay: (§4) Neuroprotective activity against middle cerebral artery occlusion-induced ischemia-reperfusion injury Sprague-Dawley rat model assessed as increase in CD31 expression in cerebral ischemic penumbra at 95 to 950 microg/kg, iv treated immediately reperfusion measured after 24 hrs by immunofluoresence assay; assay type: functional, organism-based; conditions: dose 95-950 µg/kg
[8] = Neuroprotective activity against in OGD/R-induced rat primary cortical neuron apoptosis assessed as viable cells pretreated at 1.8 uM for 24 hrs followed by subjected to OGD for 2 hrs measured after 24 hrs under normoxic condition by PI/FITC-H staining based flow cytometry (reference value: 31.55%); assay type: functional; conditions: Cortical neurone, read-out: Activity; method in brief: as §3
Rattus norvegicus [9] = assay: Angiogenic activity in middle cerebral artery occlusion-induced ischemia-reperfusion injury Sprague-Dawley rat model assessed as tube formation in cerebral ischemic penumbra at 95 to 9500 microg/kg, iv treated immediately reperfusion measured after 7 days by immunofluoresence assay; assay type: functional, organism-based; conditions: dose 95-9500 µg/kg, time 7.0 day
Method in brief: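 After MCAO/reperfusion, SD rats (N = 5/group) were dosed iv immediately after reperfusion and then daily for 7 days, with or without PTIO. Paraffin brain sections (3 μm) were immunostained for CD31, Ki67 and Aurora B with DAPI. Vascular density was CD31⁺/DAPI⁺; proliferating endothelium was CD31⁺Ki67⁺/CD31⁺.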

Rattus norvegicus [10] = assay: Neuroprotective activity against middle cerebral artery occlusion-induced ischemia-reperfusion injury Sprague-Dawley rat model assessed as decrease in brain infarct volume at 95 to 9500 microg/kg, iv treated immediately reperfusion in presence of PTIO measured after 24 hrs; assay type: functional, organism-based; conditions: dose 95-9500 µg/kg; method in brief: as §2
Rattus norvegicus [11] = assay: Neuroprotective activity against middle cerebral artery occlusion-induced ischemia-reperfusion injury Sprague-Dawley rat model assessed as decrease in neurologic deficit scores at 95 to 9500 microg/kg, iv pretreated for 2 hrs followed by reperfusion measured after 24 hrs; assay type: functional, organism-based; conditions: dose 95-9500 µg/kg; method in brief: as §1
Cortical neurone [12] = assay: Induction of NQO1 mRNA transcript level in OGD/R-induced rat primary cortical neuron pretreated at 1.8 uM for 24 hrs followed by subjected to OGD for 2 hrs measured after 24 hrs under normoxic condition by RT-qPCR analysis; assay type: functional, tissue-based
Method in brief: (§5)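 Primary rat cortical neurons were pretreated with 1.8 μM compound for 24 h, given 2 h OGD, then 24 h normoxic culture. Nrf2, HO-1 and NQO1 mRNA were measured by RT-qPCR. Cytoplasmic and nuclear protein (30 μg/lane) were blotted for Nrf2, with lamin A and β-actin as references, and quantified by densitometry as the nuclear:cytoplasmic ratio. Three independent experiments, mean ± SD.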

Rattus norvegicus [13] = assay: as §4, with “AuroraB + cells” for “CD31 expression”, “hrs in presence of PTIO” for “hrs”; assay type: functional, organism-based; conditions: dose 95-950 µg/kg
[14] = Lipo-hydro partition coefficient, logP of compound; assay type: physicochemical; conditions: octanol/water
Rattus norvegicus [15] = assay: Neuroprotective activity against middle cerebral artery occlusion-induced ischemia-reperfusion injury Sprague-Dawley rat model assessed as decrease in cerebral edema degree at 95 to 9500 microg/kg, iv treated immediately reperfusion in presence of PTIO measured after 24 hrs; assay type: functional, organism-based; conditions: dose 95-9500 µg/kg; method in brief: as §2
Cortical neurone [16] = assay: Induction of Nrf2 protein level in OGD/R-induced rat primary cortical neuron pretreated at 1.8 uM for 24 hrs followed by subjected to OGD for 2 hrs measured after 24 hrs under normoxic condition by Western blot analysis; assay type: functional, tissue-based; method in brief: as §5
Rattus norvegicus [17] = assay: as §4, with “Ki67+ cells” for “CD31 expression”, “hrs in presence of PTIO” for “hrs”; assay type: functional, organism-based; conditions: dose 95-950 µg/kg
Rattus norvegicus [18] = assay: Neuroprotective activity against middle cerebral artery occlusion-induced ischemia-reperfusion injury Sprague-Dawley rat model assessed as decrease in neurologic deficit scores at 950 microg/kg, iv pretreated for 2 hrs followed by reperfusion measured after 24 hrs in presence of PTIO; assay type: functional, organism-based; conditions: dose 950.0 µg/kg; method in brief: as §1
Rattus norvegicus [19] = assay: Neuroprotective activity against middle cerebral artery occlusion-induced ischemia-reperfusion injury Sprague-Dawley rat model assessed as decrease in cerebral edema degree at 950 microg/kg, iv pretreated for 2 hrs followed by reperfusion measured after 24 hrs in presence of PTIO; assay type: functional, organism-based; conditions: dose 950.0 µg/kg; method in brief: as §1
HUVEC = assay: Angiogenesis activity in HUVEC cells assessed as increase in tube formation at 1.8 uM measured after 8 hrs by inverted microscopy; assay type: functional, cell-based; conditions: Homo sapiens
Method in brief: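 Early-passage HUVECs (passages 2–6), grown in DMEM with 10% FBS, glutamine, pyruvate and antibiotics, were seeded at 8 × 10⁴ cells/well on Matrigel. They were exposed to vehicle or compound for 8 h at 37 °C, 5% CO₂. Tubes were counted under an inverted microscope.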

Rattus norvegicus [20] = assay: as §4, with “hrs in presence of PTIO” for “hrs”; assay type: functional, organism-based; conditions: dose 95-950 µg/kg

Q: Which Activity (Rattus norvegicus [1]) does the source give for `O=C(/C(=C/c1ccccc1)C[N+](=O)[O-])c1ccccc1` here?
A: Its Activity is “Active”.

Q: And the Activity [2]?
A: The Activity was 0.0363 h⁻¹.

Q: And the Activity (Rattus norvegicus [3])?
A: The Activity was “Active”.

Q: And the Activity (Cortical neurone [4])?
A: Its Activity is “Active”.

Q: What about the Stability [5] of the same molecule?
A: Its Stability is “Stable”.

Q: What about the Activity (Rattus norvegicus [6]) of the same molecule?
A: The Activity was “Active”.

Q: What about the Activity (Rattus norvegicus [7]) of the same molecule?
A: Its Activity is “Active”.

Q: And the viability at 1.8 µM [8]?
A: The viability at 1.8 µM was 69.8%.

Q: And the Activity (Rattus norvegicus [9])?
A: Its Activity is “Active”.

Q: And the Activity (Rattus norvegicus [10])?
A: The Activity was “inactive”.

Q: What about the Activity (Rattus norvegicus [11]) of the same molecule?
A: The Activity was “Active”.

Q: And the Activity (Cortical neurone [12])?
A: The Activity was “Active”.

Q: What about the Activity (Rattus norvegicus [13]) of the same molecule?
A: Its Activity is “inactive”.

Q: And the logP [14]?
A: The logP was 0.54.

Q: And the Activity (Rattus norvegicus [15])?
A: Its Activity is “inactive”.

Q: What about the Activity (Cortical neurone [16]) of the same molecule?
A: Its Activity is “Active”.

Q: And the Activity (Rattus norvegicus [17])?
A: Its Activity is “inactive”.

Q: What about the Activity (Rattus norvegicus [18]) of the same molecule?
A: The Activity was “inactive”.

Q: And the Activity (Rattus norvegicus [19])?
A: The Activity was “inactive”.

Q: What about the Activity (HUVEC) of the same molecule?
A: Its Activity is “Active”.

Q: And the Activity (Rattus norvegicus [20])?
A: Its Activity is “inactive”.
